From ChEMBL document CHEMBL2384901, “Synthesis and biology of oligoethylene glycol linked naphthoxylosides” (Bioorg Med Chem, 2013)

Key:
[1] = Induction of heparan sulphate synthesis in human CCD-1095SK cells assessed as proportion of heparan sulphate of total GAGs; format: functional; parameters: concentration or dose not given beside the values
Method in brief: (§1)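 Xyloside-primed [35S]sulfate material was pooled from Superose 6 fractions, 35–51 for HCC70 and 34–51 for CCD-1095Sk. HS was cleaved by deaminative HNO2 at pH 1.5, then the digest was re-separated by gel permeation. Radioactivity was measured by β-counting.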

[2] = Cytotoxicity against human CCD-1095SK cells assessed as growth inhibition after 96 hrs by crystal violet staining assay; format: cell-based; conditions: read-out: ED50
Method in brief: (§2)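 Cells plated at 5000/well in MEM Earle's or RPMI-1640 with 10% FBS. After 24 h, medium changed to Ham's F-12 with insulin (10 µg/mL), transferrin (25 µg/mL), 1% L-glutamine, 10 ng/mL EGF and xylosides at 5–500 µM, for 96 h. Cells fixed in 0.25% glutaraldehyde and stained with 0.1% crystal violet. Lysed in 1% Triton X-100; A595 read. ED50 reported.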

HCC70 [3] = assay: Induction of glycosaminoglycan synthesis in human HCC70 cells assessed as [35S]sulfate incorporation at 100 uM after 24 hrs by bata counting analysis relative to untreated control
HCC70 [4] = assay: Cytotoxicity against human HCC70 cells assessed as growth inhibition after 96 hrs by crystal violet staining assay; format: functional; conditions: HCC70, 96 h, read-out: ED50 (the source's name); method in brief: as §2
HCC70 [5] = assay: Induction of heparan sulphate synthesis in human HCC70 cells assessed as proportion of heparan sulphate of total GAGs; format: functional; parameters: concentration or dose not given beside the values; method in brief: as §1
[6] = Induction of glycosaminoglycan synthesis in human CCD-1095SK cells assessed as [35S]sulfate incorporation at 100 uM after 24 hrs by bata counting analysis relative to untreated control

Compound	Activity [1] [%]	GI50 at 96 h [2] [µM]	fold change (FC) (HCC70 [3])	EC50 (HCC70 [4]) [µM]	Activity (HCC70 [5]) [%]	fold change (FC) [6]
O[C@@H]1[C@@H](O)[C@H](Oc2ccc3ccccc3c2)OC[C@H]1O	3	152	16	243	9	24
Oc1ccc2cc(O[C@@H]3OC[C@@H](O)[C@H](O)[C@H]3O)ccc2c1	6	258	37	7	28	74
O[C@@H]1[C@@H](O)[C@H](OCc2ccc3ccccc3c2)OC[C@H]1O	7	298	31	267	14	55
O[C@@H]1[C@@H](O)[C@H](OCCOc2ccc3ccccc3c2)OC[C@H]1O	3	140	26	221	9	79
O[C@@H]1[C@@H](O)[C@H](OCCOCCOc2ccc3ccccc3c2)OC[C@H]1O	2	150	29	129	5	80
O[C@@H]1[C@@H](O)[C@H](OCCOCCOCCOc2ccc3ccccc3c2)OC[C@H]1O	20	70	21	87	15	74
Oc1ccc2cc(CO[C@@H]3OC[C@@H](O)[C@H](O)[C@H]3O)ccc2c1	7	223	42	282	14	98
Oc1ccc2cc(OCCO[C@@H]3OC[C@@H](O)[C@H](O)[C@H]3O)ccc2c1	26	280	29	178	34	90
